Among the data in ChEMBL document CHEMBL3351416, “Design, synthesis and biological evaluation of novel pyrenyl derivatives as anticancer agents” (Eur J Med Chem, 2015) are IC50, Activity and Drug uptake values, retold here.

The nature of data set [1]: Cytotoxicity against human SKOV3 cells assessed as reduction in cell viability after 48 hrs by sulforhodamine B colorimetric assay. Particulars: SK-OV-3, 48 h. Type of data set: functional, cell-based. The procedure, abridged: (§1)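 SKOV3 cells and the retrovirally transduced subclone SKOV3-MDR1-M6/6, which overexpresses P-glycoprotein, were grown in BME with 10% FBS at 37°C under 5% CO₂. Cells were exposed to 0-25 μM for 48 hrs. Viability was read by SRB assay and a dose curve was plotted for each cell line. Paclitaxel served as the reference drug.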
A general note: In SRB staining, fixed cells bind dye roughly in proportion to their protein.

The nature of data set [2]: Cytotoxicity against human SKOV3-MDR1-M6/6 cells assessed as reduction in cell viability at 25 uM after 48 hrs by sulforhodamine B colorimetric assay. The class given is functional. The procedure, abridged:
as §1

Data set [3] relates to HepG2. The data set is described as follows: Cytotoxicity against human HepG2 cells assessed as reduction in cell viability after 48 hrs by sulforhodamine B colorimetric assay. The class given is functional, cell-based. Particulars: HepG2, 48 h. The procedure, abridged: (§2)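 Cell lines were kept at 37°C under 5% CO₂. HepG2, Hepa1-6, HeLa and MCF-7 were grown in DMEM with 10% FBS. Caco-2 was grown in DMEM with 20% FBS. HT-29 was grown in McCoy's medium with 10% FBS. The viability assay used 10-μM doxorubicin as positive control. Values marked * came from a single dose curve.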

The nature of data set [4]: Cytotoxicity against mouse Hepa1-6 cells assessed as reduction in cell viability after 48 hrs by sulforhodamine B colorimetric assay. Type of data set: functional, cell-based. Particulars: Hepa1-6, 48 h. An outline of the steps: as §2
The subject of a further data set is HT-29. The data set is described as follows: Cytotoxicity against human HT-29 cells assessed as reduction in cell viability after 48 hrs by sulforhodamine B colorimetric assay. Type of data set: functional, cell-based. Particulars: HT-29, 48 h. An outline of the steps: as §2
Data set [5] relates to HeLa. The data set is described as follows: Cytotoxicity against human HeLa cells assessed as reduction in cell viability after 48 hrs by sulforhodamine B colorimetric assay. Type of data set: functional, cell-based. The procedure, abridged: as §2
A further data set has as its system MCF7. The data set is described as follows: Cytotoxicity against human MCF7 cells assessed as reduction in cell viability after 48 hrs by sulforhodamine B colorimetric assay. The class given is functional, cell-based. Particulars: MCF7, 48 h. An outline of the steps:
as §2

Data set [6] relates to Hepa1-6. The data set is described as follows: Cytotoxicity against mouse Hepa1-6 cells assessed as reduction in cell viability at 50 uM after 48 hrs by sulforhodamine B colorimetric assay. The class given is functional, cell-based. An outline of the steps:
(§3)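 Primary mouse hepatocytes and Hepa1-6 cells were exposed to graded doses for 48 hrs. Viability was normalized to DMSO-treated cells. Hepa1-6 cells were grown in DMEM with 10% FBS at 37°C under 5% CO₂. 10-μM doxorubicin served as the cytotoxicity positive control.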

Data set [7] relates to Hepatocyte. The data set is described as follows: Cytotoxicity against hepatocytes (unknown origin) assessed as reduction in cell viability at 50 uM after 48 hrs by sulforhodamine B colorimetric assay. Type of data set: cell-based. The procedure, abridged: as §3
For data set [8], the system named is Hepa1-6. The data set is described as follows: Cytotoxicity against mouse Hepa1-6 cells assessed as reduction in cell viability at <5 uM after 48 hrs by sulforhodamine B colorimetric assay. The class given is functional, cell-based. An outline of the steps: as §3
The subject of data set [9] is Hepatocyte. The data set is described as follows: Cytotoxicity against hepatocytes (unknown origin) assessed as reduction in cell viability at <5 uM after 48 hrs by sulforhodamine B colorimetric assay. Type of data set: cell-based. An outline of the steps: as §3
Data set [10] has as its system HeLa. The data set is described as follows: Induction of apoptosis in human HeLa cells assessed as membrane blebbing at 2 uM after 12 hrs by microscopy. Type of data set: functional, cell-based. An outline of the steps: (§4)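 HeLa cells were seeded at 1.5-2.0×10^5 cells/well and treated. Membrane blebbing and cell shrinkage were assessed by light microscopy after 8, 12 or 15 hrs.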

Data set [11] concerns HeLa. The data set is described as follows: Induction of apoptosis in human HeLa cells assessed as membrane blebbing at 2 uM after 8 hrs by microscopy. Type of data set: functional, cell-based. Particulars: in the assay text read “12 hrs” for “8 hrs”. The procedure, abridged:
as §4

In data set [12] the test system is HeLa. The data set is described as follows: Induction of apoptosis in human HeLa cells assessed as membrane blebbing at 2 uM after 15 hrs by microscopy. The class given is functional, cell-based. Particulars: in the assay text read “12 hrs” for “15 hrs”. An outline of the steps: as §4
In data set [13] the test system is HeLa. The data set is described as follows: Induction of apoptosis in human HeLa cells assessed as PARP cleavage at <10 uM after 12 hrs by Western blotting. The class given is functional, cell-based. The procedure, abridged:
(§5)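 HeLa cells were treated for 12 hrs and lysed in 0.5% SDS buffer (50 mM Tris pH 8.0, 1 mM DTT, phosphatase and protease inhibitors). Lysates were western blotted with anti-PARP for full-length and cleaved PARP. 1 μM staurosporine served as positive control.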

In data set [14] the test system is HeLa. The data set is described as follows: Induction of apoptosis in human HeLa cells assessed as PARP cleavage at 10 uM after 12 hrs by Western blotting. The class given is functional, cell-based. The procedure, abridged:
as §5

Data set [15] is described as follows: Drug localization in cytoplasmic membrane of human HepG2 cells at 30 uM for 3 hrs by epifluorescent microscopy. Type of data set: ADME, cell membranes. Particulars: hepg2, 3 h.
Data set [16] can be described thus: Drug localization in cytoplasmic membrane of human HepG2 cells at 30 uM for 3 hrs by BODIPY TR-labelling based confocal microsocopy. The class given is ADME, cell membranes. Particulars: hepg2, 3 h. The procedure, abridged: (§6)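 Cells (200,000/well) were seeded on coverslips and incubated overnight at 37°C, then treated for 4 hrs (50 μM) or 3 hrs. They were rinsed with PBS/BSA and stained with 5 µM BODIPY TR-labeled sphingolipids for 30 min at 4°C. Cells were fixed in 4% paraformaldehyde, permeabilized with 0.2% Triton X-100, and examined by confocal microscopy using 1 µm Z-stacks.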

Data set [17] is described as follows: Drug localization in […] rich regions of cytoplasmic membrane of human HepG2 cells at 3 uM for 2 hrs by BODIPY TR-labeled sphingolipids detection based Western blotting. Type of data set: ADME, cell-based. Particulars: hepg2, 2 h. An outline of the steps:
(§7)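 HepG2 cells (1x10^6/plate) were treated for 4 hrs at 5 μM or for 2 hrs at 3 μM, then stained with 5 μM BODIPY TR sphingolipids for 30 min at 4°C. Cells were lysed in PBS with 0.5% Brij-96, and lysates were normalized by BCA. Lysates were separated on a step OptiPrep gradient (2.5–30%) at 125,000 g for 12 hrs. Fractions were analysed for compound fluorescence and blotted for Thy-1, Lyn and GAPDH.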

Data set [18] in a line: Cytotoxicity against human SKOV3-MDR1-M6/6 cells assessed as reduction in cell viability after 48 hrs by sulforhodamine B colorimetric assay. The class given is functional, cell-based. Particulars: SKOV3-MDR1-M6/6, 48 h. An outline of the steps:
as §1

Data set [19] can be described thus: Cytotoxicity against human Caco2 cells assessed as reduction in cell viability after 48 hrs by sulforhodamine B colorimetric assay. The class given is functional, cell-based. Particulars: Caco-2, 48 h. An outline of the steps:
as §2

The test system of data set [20] is HepG2. The data set is described as follows: Drug localization human HepG2 cells at 50 uM for 4 hrs by epifluorescent microscopy. The class given is ADME, cell-based. Particulars: hepg2, 4 h.
Data set [21] is described as follows: Drug localization in cytoplasmic membrane of human HepG2 cells at 50 uM for 4 hrs by BODIPY TR-labelling based confocal microsocopy. Type of data set: ADME, cell membranes. Particulars: hepg2, 4 h. The procedure, abridged: as §6
Data set [22] is described as follows: Drug localization in […] rich regions of cytoplasmic membrane of human HepG2 cells at 5 uM for 4 hrs by BODIPY TR-labeled sphingolipids detection based Western blotting. Particulars: hepg2, 4 h. Type of data set: ADME, cell-based. The procedure, abridged: as §7
A general note: In western blotting, separated proteins are transferred to a membrane and probed.

Structures are written as SMILES. The source made the active and inactive calls. No cut-off for these calls is given here. Bounds are passed on as bounds.

Consider `CC(=O)O[C@H]1C(=O)[C@@]2(C)[C@H]([C@H](OC(=O)c3ccccc3)[C@]3(O)C[C@H](OC(=O)[C@H](O)[C@@H](NC(=O)c4ccccc4)c4ccccc4)C(C)=C1C3(C)C)[C@]1(OC(C)=O)CO[C@@H]1C[C@@H]2O` [PACLITAXEL], for which, in data set [1], the IC50 – broadly, the concentration needed to halve the response being measured – is less than 0.001 µM. Besides, the Activity in data set [2] amounted to 40%.
Consider `c1cc2ccc3cccc4c(NCCCCN5CCCCC5)cc(c1)c2c34`, for which the IC50 in the data set with HepG2 [3] is 1.4 µM; in data set [4], 2.5 µM; in the data set on HT-29 it was 2.98 µM; in the data set on HeLa [5] it was 2.6 µM; in the data set with MCF7 it was 1.1 µM; in data set [1], 5 µM. In data set [18], the IC50 stood at 6.4 µM. Further, the outcome with Hepa1-6 [6], in the data set on Hepa1-6 [8], in the data set with HeLa [10], in the data set with HeLa [11], in the data set on HeLa [12] and in the data set with HeLa [14] was Active. For the same compound, the values for the Activity result in the data set on Hepatocyte [7] and in the data set on Hepatocyte [9] were “Toxic” and “Non-toxic”, respectively. Further, the outcome in the data set on HeLa [13] was inactive. The Drug uptake result in data set [15], in data set [16] and in data set [17] was “Active” each time.
Consider `CN1CCN(CCCCNc2cc3cccc4ccc5cccc2c5c43)CC1`, for which the half-inhibitory concentration (IC50) worked out at 2.4 µM with HepG2 [3]; 1.1 µM in data set [4]; 4.8 µM in the data set on HT-29; 4.1 µM in the data set with HeLa [5]; 2.6 µM with MCF7; 7.23 µM in [19]. The IC50 in [1] came out at 5.5 µM; in data set [18], 6.2 µM. Moreover, the result in the data set on Hepa1-6 [6], in the data set on Hepa1-6 [8], with HeLa [10], in the data set on HeLa [11], in the data set with HeLa [12] and with HeLa [14] was Active. For the same compound, the Activity result in the data set on Hepatocyte [7] was “Toxic”; with Hepatocyte [9] it was “Non-toxic”. For the same compound, in the data set with HeLa [13], the outcome was inactive. For the same compound, the Drug uptake entry in data set [15], in [16] and in data set [17] was “Active” in each case.
On to `O=C(CCC(=O)N1CCCCC1)Nc1cc2cccc3ccc4cccc1c4c32`, for which the IC50 (in the data set on HepG2 [3]; in data set [4]; with HeLa [5]) was more than 30 µM each time.
With `CC(C)COC(=O)Nc1cc2cccc3ccc4cccc1c4c32`, the concentration for half-maximal inhibition (IC50) was 30.4 µM in the data set with HepG2 [3]; 5.9 µM in data set [4]; 20.7 µM with HT-29; 16.2 µM in the data set on HeLa [5]; 36.3 µM in [19].
Turning to `CN1CCN(C(=O)CCC(=O)Nc2cc3cccc4ccc5cccc2c5c43)CC1`, the concentration for half-maximal inhibition (IC50) in the data set with HepG2 [3] is 16.9 µM; in [4], 14.8 µM; in the data set on HT-29 it was 19.3 µM; in the data set with HeLa [5] it was 16.8 µM; with MCF7 it was 14.1 µM.
Take `c1cc2ccc3cccc4c(NCCCCCN5CCCCC5)cc(c1)c2c34`: the IC50 was 18.8 µM in the data set on HepG2 [3]; 18.3 µM in data set [4]; 19.8 µM in the data set on HT-29; 18.2 µM in the data set on HeLa [5]; 14.1 µM with MCF7.
Consider `O=C(CCCC(=O)N1CCCCC1)Nc1cc2cccc3ccc4cccc1c4c32`, for which the concentration for half-maximal inhibition (IC50) (in data set [4]; in the data set with HT-29; in the data set on HeLa [5]; with MCF7) was more than 30 µM throughout.
On to `CC(C)COCNc1cc2cccc3ccc4cccc1c4c32`, for which the IC50 with HepG2 [3] is 39.6 µM; in data set [4], 9.9 µM; in the data set on HT-29, 14 µM; in the data set with HeLa [5], 9.8 µM; in [19], more than 50 µM. In addition, the Drug uptake entry (in the data set on HepG2 [20]; in [21]; in data set [22]) was “Active” throughout.
